# According to PubChem BioAssay:
# Activity calls are given as the source filed them.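 Rule for the calls, unless noted: active = fluorescence slope higher than the sample average by over 3 SD (cut at about -0.22 in these data, passing the limit was not always enough); inactive = the rest.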
# Assays:
# [1] = inhibitors of TNFa-induced NFkB p65 translocation, primary screen, imaging, HUVEC, MLSMR starter and 10KST1 sets (AID 438;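 active = inhibition above 20% together with a positive visual image hit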;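 note: compound added about 3h40 before a 20 min TNFalpha stimulation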;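 for inhibition: signal is the nuclear over cytoplasmic p65 intensity ratio per well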); details: HUVEC TNFa-induced p65 nuclear translocation; cell count: measured here: nuclei count (cytotoxicity indicator), at 2.08 µM; inhibition: at 2 µM, stronger effect = higher value, 0% TNFa-plus-vehicle, 100% no-TNFa wells
# [2] = endothelial E-selectin expression blockers – imaging, HUVEC, immunofluorescence, MLSMR starter and 10KST1 sets, primary screen (AID 487;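 active = visually confirmed hit in the image check and inhibition above 20%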;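 for inhibition: signal is fraction of cell area covered by stained E-selectin grains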;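 for nuclei count: 100% = median nuclei count of all wells on the same plate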); details: HUVEC TNFalpha-induced E-selectin immunofluorescence imaging, at 2 µM; inhibition: stronger effect = higher value; nuclei count: measured here: cell number, toxicity
# [3] = Primary imaging screen for DUSP6 inhibitors that restore phospho-Erk in transfected HeLa cells, chemical complementation (AID 609;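 active = compounds giving at least 50% inhibition in the cell-based MKP-3 phosphatase rescue imaging test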;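 for inhibition: phospho-Erk level distribution per well compared with pooled transfected vehicle control wells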); details: HeLa MKP-3 transfected, phospho-Erk imaging KS statistic, at 10 µM, cells stimulated with TPA for 15 min
# [4] = biological target: Dual specificity protein phosphatase 6 (Homo sapiens) (UniProt Q16828); test: as above; details: HeLa MKP-3 transfected, phospho-Erk imaging KS statistic; at 10 µM; stronger effect = higher value; cells stimulated with TPA for 15 min
# [5] = biological target: Voltage-gated potassium channel subunit beta-2 (Rattus norvegicus) (UniProt P62483); test: inhibitors of rat Kvbeta2 reductase activity – biochemical, NADPH fluorescence, primary screen (AID 622); details: recombinant KvBeta, 4-cyanobenzaldehyde reduction, at 10 µM, stronger effect = higher value;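 note: slope of raw intensity against log time taken from 70 to 1610 s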
# [6] = biological target: Voltage-gated potassium channel subunit beta-2 (Rattus norvegicus) (UniProt P62483); test: enhancers of rat Kvbeta2 NADPH turnover – biochemical, NADPH fluorescence, primary screen (AID 623;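 active = NADPH fluorescence slope more negative than the mean of all samples by about 3 SD, 99.7% confidence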;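 note: fluorescence intensity change per second fitted from 20 to 320 s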); details: Recombinant KvBeta, NADPH fluorescence decrease slope, 10 min; at 10 µM; stronger effect = lower value
# [7] = biological target: Muscarinic acetylcholine receptor M4 (Homo sapiens) (UniProt P08173); test: M4-linked GIRK flux change, two-sided – cell-based, HEK293 M4/GIRK, thallium flux, BTC-AM, M4 allosteric agonist project, primary screen (AID 625;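 active = fluorescence slope after compound addition differing from the mean of all tested samples at 99.7% confidence, mostly higher but some lower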;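 note: thallium influx through GIRK channels coupled to M4 in HEK293 cells with BTC-AM dye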); details: at 10 µM, actives lie on both sides
# Outline: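 Material – HEK293 cells with M4 receptor and GIRK channels · Buffer or medium – pH 7.3 thallium assay buffer · Doses – one dose, 10 µM final · Timing – cells overnight at 37 °C, BTC-AM loading 1 h, reads 2 min total · Measured by – kinetic fluorescence with BTC-AM dye · Controls – carbachol and DMSO controls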
# [8] = inhibitors of larval lipid processing in zebrafish, primary screen, whole organism, PED6 fluorescence, gall bladder and intestine (AID 686;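 active = a full or partial loss of lipid-probe fluorescence in the fish gall bladder, intestine or both, judged by eye; inactive = no fluorescence loss, or compound toxic to the fish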;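 note: larvae 5 to 7 days old with five fish per well; signal comes from phospholipase A2 cleavage of quenched PED6 carried via bile; overnight exposure to compound and PED6 before scoring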); details: Zebrafish larvae PED6 lipid processing, fluorescence scoring; screened at 20 µM (by protocol)
# Outline: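 system = live zebrafish larvae aged 5-7 days, whole organism | probe or stimulus = ingested quenched lipid PED6 at 100 nM | doses = 20 µM single dose | timing = overnight exposure | detection = fluorescence microscopy with visual scoring of gall bladder and intestine | read-out = visual per-well fluorescence inhibition score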
# [9] = loss of swimming-algae plug formation – whole organism, Chlamydomonas reinhardtii, WT vs cilia-less mutant, absorbance, 96-well, primary screen (AID 463189;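 active = inhibition at or above 50% relative to wild type and mutant plate controls; inactive = inhibition below 50%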;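 note: 0% = wild type cc124 cells in DMSO and 100% = ciliumless bld1 mutant cells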); details: Chlamydomonas reinhardtii gravitaxis, OD600 absorbance, 2 days; at 10 µM; stronger effect = higher value
# [10] = measured here: cell density z-score
# [11] = measured here: nuclear c-Myc green intensity z-score
# [12] = measured here: nuclear pErk red intensity z-score, stronger effect = higher value
# Voltage-gated potassium channel subunit beta-2 (Rattus norvegicus), sequence (P62483 whole entry, looked up): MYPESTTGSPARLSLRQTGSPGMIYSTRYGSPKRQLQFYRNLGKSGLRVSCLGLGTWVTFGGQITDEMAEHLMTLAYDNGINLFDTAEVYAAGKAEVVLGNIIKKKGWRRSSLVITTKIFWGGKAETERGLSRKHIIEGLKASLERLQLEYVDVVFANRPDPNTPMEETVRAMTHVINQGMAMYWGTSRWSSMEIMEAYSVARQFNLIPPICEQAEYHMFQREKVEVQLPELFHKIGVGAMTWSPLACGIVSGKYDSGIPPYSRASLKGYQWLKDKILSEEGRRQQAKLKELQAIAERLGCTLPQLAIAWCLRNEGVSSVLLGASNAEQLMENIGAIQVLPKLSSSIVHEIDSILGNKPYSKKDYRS
# Muscarinic acetylcholine receptor M4 (Homo sapiens), sequence (P08173 whole entry, looked up): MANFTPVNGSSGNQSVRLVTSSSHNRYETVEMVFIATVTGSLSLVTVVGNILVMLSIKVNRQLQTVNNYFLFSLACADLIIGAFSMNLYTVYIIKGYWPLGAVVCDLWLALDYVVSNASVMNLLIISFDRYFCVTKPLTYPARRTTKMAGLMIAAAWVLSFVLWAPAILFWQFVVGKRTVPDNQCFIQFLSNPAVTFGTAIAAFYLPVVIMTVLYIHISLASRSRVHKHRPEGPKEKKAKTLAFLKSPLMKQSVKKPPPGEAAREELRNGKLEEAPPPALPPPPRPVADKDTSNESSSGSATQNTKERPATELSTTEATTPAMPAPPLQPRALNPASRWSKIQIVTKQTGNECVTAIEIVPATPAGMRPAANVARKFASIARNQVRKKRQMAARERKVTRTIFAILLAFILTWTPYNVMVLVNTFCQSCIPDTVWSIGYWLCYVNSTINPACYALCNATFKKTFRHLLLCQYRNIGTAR
# Dual specificity protein phosphatase 6 (Homo sapiens), sequence (Q16828 whole entry, looked up): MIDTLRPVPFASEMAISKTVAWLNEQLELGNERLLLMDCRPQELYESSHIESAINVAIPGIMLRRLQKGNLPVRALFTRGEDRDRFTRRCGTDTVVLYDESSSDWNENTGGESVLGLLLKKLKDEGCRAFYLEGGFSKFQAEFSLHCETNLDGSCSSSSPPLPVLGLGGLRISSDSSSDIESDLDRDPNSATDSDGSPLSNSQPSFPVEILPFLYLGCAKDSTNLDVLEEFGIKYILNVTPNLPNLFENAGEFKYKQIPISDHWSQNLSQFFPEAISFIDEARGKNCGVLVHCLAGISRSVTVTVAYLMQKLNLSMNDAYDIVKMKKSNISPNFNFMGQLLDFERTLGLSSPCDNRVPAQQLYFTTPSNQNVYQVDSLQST
Compound,cell count [1],inhibition [1],inhibition [2],nuclei count [2] [%],"z-score [3, 10]","z-score [3, 11]","z-score [3, 12]",inhibition [4],fluorescence slope [5],NADPH fluorescence slope [6],fluorescence slope [7],outcome [8],inhibition [9]
COc1ccc(CSC2=NCCN2)cc1Cl,382,-2.2% (inactive),-95.2% (inactive),83.1,-0.238,2.09,0.748,9.42% (inactive),-0.459 (inactive),-7e-05 (inactive),0.00397 (inactive),inactive,143% (active)
Nc1nnnn1/N=C/c1ccco1,510,-4% (inactive),-8.3% (inactive),90.4,0.476,0.245,-0.718,11% (inactive),-0.502 (inactive),-4.9e-05 (inactive),0.00713 (inactive),inactive,-6.14% (inactive)
CC12CN3CC(=O)N4CC5(C)CN(CC(C)(C4)C5=O)C(=O)CN(C1)CC(C)(C3)C2=O,523,-11.2% (inactive),-128% (inactive),144,0.984,-0.638,-0.379,1.42% (inactive),-0.485 (inactive),-0.000104 (inactive),0.00461 (inactive),inactive,6.7% (inactive)
CCOC(=O)C1CCN(c2ncnc3c2cnn3-c2ccc(OC)cc2)CC1,680,-2.1% (inactive),-138% (inactive),191,0.032,-0.586,0.421,13.4% (inactive),-0.405 (inactive),-3.9e-05 (inactive),0.00612 (inactive),inactive,-3.46% (inactive)
CN1C(=O)NC(c2ccccc2)C2=C1CN(Cc1ccccc1)C2=O (stereo not drawn),400,-7.1% (inactive),-56.6% (inactive),139,0.502,-1.59,1.04,-2.59% (inactive),-0.501 (inactive),-0.000103 (inactive),0.00419 (inactive),inactive,23.3% (inactive)
CCO/C(C)=N/n1c2nc3ccccc3nc2c2c(=O)n(Cc3ccccc3Cl)c(C)nc21,649,-3.5% (inactive),-201% (inactive),159,-0.0584,-0.543,-0.0329,9.37% (inactive),-0.455 (inactive),-3.5e-05 (inactive),0.00359 (inactive),inactive,12.7% (inactive)
COc1ccc(C2/C(=C(\O)c3ccc4c(c3)OCCO4)C(=O)C(=O)N2CCCN(C)C)cc1 (stereo not drawn),368,-2.4% (inactive),-14.3% (inactive),131,-2.04,0.887,-0.106,3.56% (inactive),-0.506 (inactive),-3.1e-05 (inactive),0.00537 (inactive),inactive,-13.1% (inactive)
O=C(c1ccc(-n2cnnn2)cc1)N1CCOCC1,670,-3.5% (inactive),18.9% (inactive),171,0.439,-0.115,0.866,4.72% (inactive),-0.492 (inactive),-4.1e-05 (inactive),0.00579 (inactive),inactive,-1.94% (inactive)
CC(C)(C)c1cc(-c2ccco2)c(C#N)c(SCC#N)n1,685,6.9% (inactive),-48.1% (inactive),116,0.036,0.336,0.596,-9.53% (inactive),-0.442 (inactive),-7.2e-05 (inactive),0.0081 (inactive),inactive,-12.6% (inactive)
N/C(=N\S(=O)(=O)c1ccc(Cl)s1)c1ccccc1,671,-8.3% (inactive),-77.1% (inactive),150,1.62,-1.89,-1.41,7.83% (inactive),-0.473 (inactive),-4.6e-05 (inactive),0.00465 (inactive),inactive,19.3% (inactive)
c1ccc(-n2ncc3c(N4CCCC4)ncnc32)cc1,589,-7% (inactive),12.6% (inactive),188,0.427,1.25,-0.224,7.42% (inactive),-0.378 (inactive),-3.1e-05 (inactive),0.00634 (inactive),inactive,15.7% (inactive)
